The text below walks through data of ChEMBL document CHEMBL1155278, “3,4-Diaryl-isoxazoles and -imidazoles as potent dual inhibitors of p38alpha mitogen activated protein kinase and casein kinase 1delta” (J Med Chem, 2009).

Assay [1] addresses 3-phosphoinositide-dependent protein kinase 1 (Homo sapiens) (UniProt O15530). In words: Inhibition of PDK1 assessed as residual activity at 0.1 uM by Cherenkov counting relative to control in presence of 20 uM ATP.
The target of assay [2] is Mitogen-activated protein kinase 14 (Homo sapiens, UniProt Q16539). In words: Inhibition of p38alpha by Cherenkov counting.
Sequence of Mitogen-activated protein kinase 14 (Q16539 whole entry): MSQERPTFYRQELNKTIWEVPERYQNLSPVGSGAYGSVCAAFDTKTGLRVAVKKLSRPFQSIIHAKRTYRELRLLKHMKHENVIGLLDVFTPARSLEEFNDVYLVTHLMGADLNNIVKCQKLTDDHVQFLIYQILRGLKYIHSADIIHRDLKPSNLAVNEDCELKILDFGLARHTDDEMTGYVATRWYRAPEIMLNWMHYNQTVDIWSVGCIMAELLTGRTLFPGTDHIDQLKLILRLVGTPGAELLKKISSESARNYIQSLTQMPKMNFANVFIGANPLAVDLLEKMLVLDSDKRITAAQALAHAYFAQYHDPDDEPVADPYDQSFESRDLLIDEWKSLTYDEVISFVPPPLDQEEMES
In assay [3] the target is Cyclin-dependent kinase 2/cyclin A (Homo sapiens) (UniProt P24941+P20248+P78396). Nature of the assay: Inhibition of CDK2/cyclin A assessed as residual activity at 0.1 uM by Cherenkov counting relative to control in presence of 20 uM ATP. Format: protein-complex assay. The method, boiled down: (§1)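 Single-concentration screen at 0.1 µM across a panel of 76 protein kinases. Each kinase was run at an ATP concentration approximating its ATP Km. Results are % mean residual activity versus control assays without compound (n = 3 ± SD).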

Assay [4] addresses Tyrosine-protein kinase CSK (Homo sapiens) (UniProt P41240). Nature of the assay: Inhibition of CSK assessed as residual activity at 0.1 uM by Cherenkov counting relative to control in presence of 20 uM ATP. The method, boiled down:
as §1

Assay [5] addresses Serine/threonine-protein kinase pim-3 (Homo sapiens) (UniProt Q86V86). Nature of the assay: Inhibition of PIM3 assessed as residual activity at 0.1 uM by Cherenkov counting relative to control in presence of 20 uM ATP. The method, boiled down:
(§2)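 Single-concentration selectivity screen at 0.1 μM against a panel of 76 protein kinases. Each kinase was run at an ATP level approximating its Km for ATP. Output is mean residual activity as % of the control assay without compound, n = 3 ± SD.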

Assay [6] concerns the target Tyrosine-protein kinase BTK (Homo sapiens) (UniProt Q06187). In words: Inhibition of BTK assessed as residual activity at 0.1 uM by Cherenkov counting relative to control in presence of 50 uM ATP. The method, boiled down:
as §1

Assay [7] deals with Mitogen-activated protein kinase 8 (Homo sapiens) (UniProt P45983). Nature of the assay: Inhibition of JNK1 assessed as residual activity at 0.1 uM by Cherenkov counting relative to control in presence of 20 uM ATP. The method, boiled down: as §2
Sequence of Mitogen-activated protein kinase 8 (Homo sapiens) (P45983 whole entry): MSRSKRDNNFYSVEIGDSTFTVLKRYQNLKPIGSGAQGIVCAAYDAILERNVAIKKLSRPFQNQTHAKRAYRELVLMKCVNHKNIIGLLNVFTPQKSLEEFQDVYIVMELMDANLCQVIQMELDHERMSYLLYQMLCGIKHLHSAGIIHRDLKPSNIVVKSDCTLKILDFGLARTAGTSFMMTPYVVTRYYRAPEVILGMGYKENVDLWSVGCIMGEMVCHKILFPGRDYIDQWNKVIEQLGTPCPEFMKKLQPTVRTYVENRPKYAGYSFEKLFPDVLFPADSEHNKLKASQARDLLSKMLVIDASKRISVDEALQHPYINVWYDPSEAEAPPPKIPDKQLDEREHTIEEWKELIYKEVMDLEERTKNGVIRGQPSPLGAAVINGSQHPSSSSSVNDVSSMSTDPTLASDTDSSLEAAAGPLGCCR
Assay [8] concerns the target Myosin light chain kinase, smooth muscle (Homo sapiens) (UniProt Q15746). Nature of the assay: Inhibition of smooth muscle MLCK assessed as residual activity at 10 uM by Cherenkov counting relative to control in presence of 50 uM ATP. The method in brief: (§3)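 Single-concentration profiling at 10 μM in a 78-kinase panel. Kinase activity is expressed as a percentage of control assays run without compound.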

Assay [9] concerns the target T1, Protein kinase C zeta type (Homo sapiens) (UniProt Q05513).
T1 sequence (whole entry): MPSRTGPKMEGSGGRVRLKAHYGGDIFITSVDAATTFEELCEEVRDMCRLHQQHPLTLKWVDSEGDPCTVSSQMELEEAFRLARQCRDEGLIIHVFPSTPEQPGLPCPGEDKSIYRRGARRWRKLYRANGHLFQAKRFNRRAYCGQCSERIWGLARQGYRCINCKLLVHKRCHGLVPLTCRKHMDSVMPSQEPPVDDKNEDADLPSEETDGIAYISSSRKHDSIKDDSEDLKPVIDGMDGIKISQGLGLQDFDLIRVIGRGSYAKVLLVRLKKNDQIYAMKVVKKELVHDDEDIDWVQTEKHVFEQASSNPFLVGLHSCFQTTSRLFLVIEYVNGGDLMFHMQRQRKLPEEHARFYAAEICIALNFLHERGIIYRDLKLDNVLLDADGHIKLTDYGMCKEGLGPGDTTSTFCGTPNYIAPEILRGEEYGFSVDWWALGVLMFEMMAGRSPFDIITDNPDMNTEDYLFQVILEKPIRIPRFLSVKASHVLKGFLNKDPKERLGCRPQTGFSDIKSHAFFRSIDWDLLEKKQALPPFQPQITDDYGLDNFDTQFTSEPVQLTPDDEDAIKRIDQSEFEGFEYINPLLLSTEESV
Nature of the assay: Inhibition of PKCzeta assessed as residual activity at 10 uM by Cherenkov counting relative to control in presence of 5 uM ATP. The method in brief: as §3

A short description of assay [10]: Inhibition of AMPK assessed as residual activity at 10 uM by Cherenkov counting relative to control in presence of 50 uM ATP. The method, boiled down: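 Single-point profiling at 10 µM in a panel of 78 protein kinases. Kinase activity is expressed as a percentage relative to control assays without compound.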
Assay [11] deals with SRSF protein kinase 1 (Homo sapiens) (UniProt Q96SB4). In words: Inhibition of SRPK1 assessed as residual activity at 10 uM by Cherenkov counting relative to control in presence of 50 uM ATP. The method in brief: as §3
Sequence of SRSF protein kinase 1 (Homo sapiens) (Q96SB4 whole entry): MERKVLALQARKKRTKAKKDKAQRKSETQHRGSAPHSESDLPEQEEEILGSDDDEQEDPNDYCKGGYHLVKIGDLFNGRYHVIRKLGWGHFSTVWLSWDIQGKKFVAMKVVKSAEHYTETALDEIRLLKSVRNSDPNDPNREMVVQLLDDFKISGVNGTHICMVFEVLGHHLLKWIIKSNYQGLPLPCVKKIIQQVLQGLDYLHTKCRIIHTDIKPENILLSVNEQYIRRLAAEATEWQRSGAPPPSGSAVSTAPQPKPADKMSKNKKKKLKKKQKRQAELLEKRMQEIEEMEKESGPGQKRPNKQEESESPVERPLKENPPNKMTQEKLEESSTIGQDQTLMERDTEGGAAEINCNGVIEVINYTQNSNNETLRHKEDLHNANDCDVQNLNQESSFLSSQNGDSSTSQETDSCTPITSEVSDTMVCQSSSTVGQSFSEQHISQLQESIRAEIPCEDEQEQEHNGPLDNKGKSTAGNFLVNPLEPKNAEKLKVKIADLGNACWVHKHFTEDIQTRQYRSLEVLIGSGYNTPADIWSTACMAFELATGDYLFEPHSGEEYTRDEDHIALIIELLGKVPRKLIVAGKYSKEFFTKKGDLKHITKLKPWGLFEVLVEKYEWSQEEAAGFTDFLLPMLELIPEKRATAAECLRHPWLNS
Assay [12] deals with Serine/threonine-protein kinase Nek7 (Homo sapiens) (UniProt Q8TDX7). Nature of the assay: Inhibition of NEK7 assessed as residual activity at 10 uM by Cherenkov counting relative to control.
Assay [13] addresses Ribosomal protein S6 kinase alpha-3 (Homo sapiens) (UniProt P51812). Nature of the assay: Inhibition of RSK2 assessed as residual activity at 10 uM by Cherenkov counting relative to control in presence of 50 uM ATP. The method, boiled down:
as §3

In assay [14] the target is Maternal embryonic leucine zipper kinase (Homo sapiens) (UniProt Q14680). In words: Inhibition of MELK assessed as residual activity at 10 uM by Cherenkov counting relative to control in presence of 50 uM ATP.
Sequence of Maternal embryonic leucine zipper kinase (Homo sapiens) (Q14680 whole entry, looked up): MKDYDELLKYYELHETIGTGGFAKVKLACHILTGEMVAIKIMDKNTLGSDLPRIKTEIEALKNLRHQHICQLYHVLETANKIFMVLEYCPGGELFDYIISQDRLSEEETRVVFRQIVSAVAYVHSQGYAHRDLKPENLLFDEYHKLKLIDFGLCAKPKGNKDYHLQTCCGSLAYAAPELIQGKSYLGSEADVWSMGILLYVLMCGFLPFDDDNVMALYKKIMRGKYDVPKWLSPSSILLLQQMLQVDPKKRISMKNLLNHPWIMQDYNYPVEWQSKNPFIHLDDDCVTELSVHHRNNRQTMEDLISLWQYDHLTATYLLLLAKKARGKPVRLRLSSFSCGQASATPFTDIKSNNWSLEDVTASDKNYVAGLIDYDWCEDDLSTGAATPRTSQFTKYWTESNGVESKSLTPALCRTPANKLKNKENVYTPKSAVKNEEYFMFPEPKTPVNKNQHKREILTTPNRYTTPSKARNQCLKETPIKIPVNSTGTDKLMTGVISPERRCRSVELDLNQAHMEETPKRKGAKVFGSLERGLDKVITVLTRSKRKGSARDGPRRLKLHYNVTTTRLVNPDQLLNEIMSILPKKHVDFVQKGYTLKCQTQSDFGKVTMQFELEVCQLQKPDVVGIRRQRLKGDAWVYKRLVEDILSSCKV
For assay [15], the target named is Serine/threonine-protein kinase PAK 4 (Homo sapiens) (UniProt O96013). In words: Inhibition of PAK4 assessed as residual activity at 10 uM by Cherenkov counting relative to control in presence of 5 uM ATP.

Structures are written as SMILES.

Sequence of Tyrosine-protein kinase BTK (Homo sapiens) (Q06187 whole entry): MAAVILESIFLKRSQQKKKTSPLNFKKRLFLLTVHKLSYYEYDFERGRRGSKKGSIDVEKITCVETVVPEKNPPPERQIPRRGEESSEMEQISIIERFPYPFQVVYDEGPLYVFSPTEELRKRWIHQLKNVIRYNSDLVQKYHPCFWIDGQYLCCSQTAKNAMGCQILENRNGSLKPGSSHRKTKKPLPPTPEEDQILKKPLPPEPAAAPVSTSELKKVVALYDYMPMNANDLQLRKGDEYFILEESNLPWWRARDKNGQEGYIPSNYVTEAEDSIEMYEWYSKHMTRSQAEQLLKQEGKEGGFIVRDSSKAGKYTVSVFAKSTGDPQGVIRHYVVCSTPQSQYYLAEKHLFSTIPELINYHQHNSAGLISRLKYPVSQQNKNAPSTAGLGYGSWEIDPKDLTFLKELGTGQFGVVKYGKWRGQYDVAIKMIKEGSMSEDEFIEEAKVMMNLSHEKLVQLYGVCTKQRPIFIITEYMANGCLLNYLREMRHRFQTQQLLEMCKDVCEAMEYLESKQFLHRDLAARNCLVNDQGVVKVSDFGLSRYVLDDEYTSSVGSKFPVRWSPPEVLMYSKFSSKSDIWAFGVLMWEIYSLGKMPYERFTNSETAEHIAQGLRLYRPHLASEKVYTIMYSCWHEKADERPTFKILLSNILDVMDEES
Sequence of 3-phosphoinositide-dependent protein kinase 1 (Homo sapiens) (O15530 whole entry, looked up): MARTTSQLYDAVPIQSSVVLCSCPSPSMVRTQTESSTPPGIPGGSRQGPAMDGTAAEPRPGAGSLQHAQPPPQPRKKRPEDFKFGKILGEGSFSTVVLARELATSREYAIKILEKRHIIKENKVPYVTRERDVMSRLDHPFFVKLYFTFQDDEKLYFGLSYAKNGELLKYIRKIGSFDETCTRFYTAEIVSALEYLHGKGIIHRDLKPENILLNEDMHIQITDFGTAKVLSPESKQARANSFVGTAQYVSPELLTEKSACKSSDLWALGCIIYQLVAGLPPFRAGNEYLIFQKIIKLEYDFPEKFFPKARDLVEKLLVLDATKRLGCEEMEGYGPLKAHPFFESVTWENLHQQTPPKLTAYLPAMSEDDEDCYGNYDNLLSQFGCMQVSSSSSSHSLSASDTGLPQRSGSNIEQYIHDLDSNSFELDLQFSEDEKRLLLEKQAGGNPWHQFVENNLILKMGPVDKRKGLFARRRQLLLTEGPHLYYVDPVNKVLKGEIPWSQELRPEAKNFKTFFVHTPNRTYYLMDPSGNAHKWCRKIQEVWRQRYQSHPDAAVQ
Sequence of Tyrosine-protein kinase CSK (Homo sapiens) (P41240 2-450 limits assumed): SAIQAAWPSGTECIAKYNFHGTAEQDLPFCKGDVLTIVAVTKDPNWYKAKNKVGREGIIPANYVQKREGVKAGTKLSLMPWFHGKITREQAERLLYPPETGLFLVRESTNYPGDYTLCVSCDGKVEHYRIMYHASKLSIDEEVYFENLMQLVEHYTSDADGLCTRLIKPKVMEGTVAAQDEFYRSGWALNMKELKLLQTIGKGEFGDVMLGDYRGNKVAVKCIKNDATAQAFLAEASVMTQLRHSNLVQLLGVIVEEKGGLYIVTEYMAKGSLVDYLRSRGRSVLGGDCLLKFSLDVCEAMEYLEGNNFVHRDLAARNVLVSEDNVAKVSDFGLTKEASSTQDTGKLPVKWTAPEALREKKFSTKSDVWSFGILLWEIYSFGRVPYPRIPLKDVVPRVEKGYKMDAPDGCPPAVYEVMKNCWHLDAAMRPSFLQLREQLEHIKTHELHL
Sequence of Ribosomal protein S6 kinase alpha-3 (Homo sapiens) (P51812 whole entry): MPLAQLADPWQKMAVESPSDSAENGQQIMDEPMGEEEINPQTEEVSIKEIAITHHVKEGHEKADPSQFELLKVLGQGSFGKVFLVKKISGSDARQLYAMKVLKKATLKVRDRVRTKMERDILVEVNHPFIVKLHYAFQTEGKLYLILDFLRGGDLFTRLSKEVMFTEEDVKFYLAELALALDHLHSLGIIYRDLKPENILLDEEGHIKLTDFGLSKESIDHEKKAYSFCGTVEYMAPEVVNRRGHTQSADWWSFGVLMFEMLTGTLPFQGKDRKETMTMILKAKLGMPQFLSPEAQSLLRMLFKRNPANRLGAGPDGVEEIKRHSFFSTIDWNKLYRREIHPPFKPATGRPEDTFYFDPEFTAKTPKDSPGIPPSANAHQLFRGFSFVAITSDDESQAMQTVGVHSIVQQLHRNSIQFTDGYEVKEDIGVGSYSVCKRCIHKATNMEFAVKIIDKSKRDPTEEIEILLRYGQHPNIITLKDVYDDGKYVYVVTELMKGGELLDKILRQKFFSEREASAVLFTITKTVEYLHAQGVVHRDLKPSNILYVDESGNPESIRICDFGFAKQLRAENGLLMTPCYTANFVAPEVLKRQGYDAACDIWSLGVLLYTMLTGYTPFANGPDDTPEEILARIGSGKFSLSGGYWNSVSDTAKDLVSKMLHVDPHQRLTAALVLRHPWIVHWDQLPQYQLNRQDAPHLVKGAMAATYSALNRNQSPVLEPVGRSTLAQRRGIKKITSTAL

As for `COc1ccc(/C=C/C(=O)Nc2cc(-c3[nH]c(SC)nc3-c3ccc(F)cc3)ccn2)c(OC)c1`, the Activity is 74% in assay [1]; 112% in assay [3]; 81% in [4]; 81% in assay [5]; 92% in [6]; 90% in assay [7]. Besides, in [2], the IC50 – broadly, the concentration that gives 50% inhibition – is 19 nM.
For the compound `CC(C)c1onc(-c2ccc(F)cc2)c1-c1ccncc1`, the Activity is 99% in [8]; 81% in assay [9]; 88% in [10]; 81% in assay [11]; 104% in assay [12]; 113% in assay [13]. The Activity turned out to be 78% in [14] and 106% in assay [15].
For `CC(C)c1noc(-c2ccc(F)cc2)c1-c1ccncc1`, the Activity in [8] is 110%; in assay [9], 91%; in [10], 73%; in assay [11] it was 86%; in assay [12], 100%; in assay [13] it was 120%. The figures for the Activity in assay [14] and in assay [15] were 108% and 107%, respectively.
With `COc1ccc(/C=C/C(=O)Nc2cc(-c3[nH]c([S+](C)[O-])nc3-c3ccc(F)cc3)ccn2)c(OC)c1` (stereo not given), the Activity in assay [1] worked out at 94%; in assay [3], 115%; in [4], 79%; in assay [5], 90%; in assay [6], 105%; in [7], 53%. It took 41 nM to reach half-maximal inhibition in assay [2] (IC50).
